Measured values published in ChEMBL document CHEMBL3286320, “Design, Synthesis, and Optimization of Balanced Dual NK1/NK3 Receptor Antagonists” (ACS Med Chem Lett, 2014).

Key:
Substance-P receptor = Substance-P receptor (Homo sapiens, UniProt P25103); test: Displacement of [125I]-Bolton Hunter-substance P from human NK1 receptor expressed in human U373MG cells; type: cell-based, U-373MG ATCC
Summary of the method: (§1)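 Radioligand binding on membranes: NK1 on membranes from U-373MG cells, which express the receptor endogenously; NK3 on membranes from CHO cells stably expressing the recombinant human receptor.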

Neuromedin-K receptor = target: T1, Neuromedin-K receptor (Homo sapiens, UniProt P29371); test: Displacement of [3H]-SR142801 from human NK3 receptor expressed in recombinant CHO cells; type: cell-based; summary of the method: as §1
T1 sequence (P29371 whole entry): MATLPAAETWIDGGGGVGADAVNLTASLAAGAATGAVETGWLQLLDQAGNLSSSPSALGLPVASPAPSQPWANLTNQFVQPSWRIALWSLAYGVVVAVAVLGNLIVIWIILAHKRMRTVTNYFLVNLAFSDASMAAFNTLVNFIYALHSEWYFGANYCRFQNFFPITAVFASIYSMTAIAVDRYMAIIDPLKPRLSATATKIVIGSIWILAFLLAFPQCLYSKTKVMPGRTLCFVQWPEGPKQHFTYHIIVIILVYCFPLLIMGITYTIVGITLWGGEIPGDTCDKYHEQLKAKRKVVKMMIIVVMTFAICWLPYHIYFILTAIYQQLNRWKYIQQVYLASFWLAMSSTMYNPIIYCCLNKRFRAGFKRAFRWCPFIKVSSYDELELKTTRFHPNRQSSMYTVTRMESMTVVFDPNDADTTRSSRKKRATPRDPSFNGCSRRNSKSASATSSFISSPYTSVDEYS

Chain of Substance-P receptor (P25103 whole entry): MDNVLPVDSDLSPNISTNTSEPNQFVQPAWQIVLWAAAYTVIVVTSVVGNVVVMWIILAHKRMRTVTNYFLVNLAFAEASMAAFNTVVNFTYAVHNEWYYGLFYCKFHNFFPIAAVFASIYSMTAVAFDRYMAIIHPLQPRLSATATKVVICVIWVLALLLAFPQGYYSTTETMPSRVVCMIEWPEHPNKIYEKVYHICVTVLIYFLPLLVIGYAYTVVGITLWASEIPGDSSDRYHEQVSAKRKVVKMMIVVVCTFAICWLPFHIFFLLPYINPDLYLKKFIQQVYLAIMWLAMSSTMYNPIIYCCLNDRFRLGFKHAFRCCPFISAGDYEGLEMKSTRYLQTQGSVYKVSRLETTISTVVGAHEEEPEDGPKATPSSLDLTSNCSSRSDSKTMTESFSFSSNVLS

| Compound | Ki (Substance-P receptor) [nM] | Ki (Neuromedin-K receptor) [nM] |
| --- | --- | --- |
| CN1C(=O)OC2(CCN(CCC[C@@H](C(=O)N(C)[C@@H](Cc3ccccc3)C(=O)NCCN)c3ccc(Cl)c(Cl)c3)CC2)c2cc(F)ccc21 | 50.1 | 3980 |
| CN1C(=O)OC2(CCN(CC[C@@](C)(C(=O)N(C)[C@H](Cc3ccccc3)C(=O)NCCCN)c3ccc(Cl)c(Cl)c3)CC2)c2cc(F)ccc21 | 3.98 | 25.1 |
| CN(C)CCNC(=O)[C@@H](Cc1ccccc1)NC(=O)[C@](C)(CCN1CCC2(CC1)OC(=O)N(C)c1ccc(F)cc12)c1ccc(Cl)c(Cl)c1 | 39.8 | 31.6 |
| CN1C(=O)OC2(CCN(CCC[C@@](C)(C(=O)N[C@H](C(=O)NCCN)c3ccccc3)c3ccc(Cl)c(Cl)c3)CC2)c2cc(F)ccc21 | 316 | 794 |
| CN1C(=O)OC2(CCN(CC[C@H](C(=O)N(C)[C@@H](Cc3ccccc3)C(=O)NCCN)c3ccc(Cl)c(Cl)c3)CC2)c2cc(F)ccc21 | 200 | 1260 |
| CN1C(=O)OC2(CCN(CC[C@@H](C(=O)N(C)[C@H](C(=O)NCCN)c3ccccc3)c3ccc(Cl)c(Cl)c3)CC2)c2cc(F)ccc21 (racemic) | 631 | 2510 |
| CN(C)CCNC(=O)[C@@H](Cc1ccccc1)NC(=O)[C@](C)(CCCN1CCC2(CC1)OC(=O)N(C)c1ccc(F)cc12)c1ccc(Cl)c(Cl)c1 | 20 | 1000 |
| CN1C(=O)OC2(CCN(CCC[C@H](C(=O)N(C)[C@@H](Cc3ccccc3)C(=O)NCCN)c3ccc(Cl)c(Cl)c3)CC2)c2cc(F)ccc21 | 398 | 6310 |
| CN1C(=O)OC2(CCN(CCC[C@@](C)(C(=O)N[C@H](Cc3ccccc3)C(=O)NCCO)c3ccc(Cl)c(Cl)c3)CC2)c2cc(F)ccc21 | 15.8 | 126 |
| CN1C(=O)OC2(CCN(CC[C@@H](C(=O)N(C)[C@@H](Cc3ccccc3)C(=O)NCCN)c3ccc(Cl)c(Cl)c3)CC2)c2cc(F)ccc21 (mixture of isomers) | 126 | 1580 |

Results, then the compound that gave them:

| Ki (Substance-P receptor) [nM] | Ki (Neuromedin-K receptor) [nM] | Compound |
| --- | --- | --- |
| 15.8 | 20 | CNCCNC(=O)[C@@H](Cc1ccccc1)NC(=O)[C@](C)(CCN1CCC2(CC1)OC(=O)N(C)c1ccc(F)cc12)c1ccc(Cl)c(Cl)c1 |
| 251 | 39.8 | CN1C(=O)OC2(CCN(CC[C@@](C)(C(=O)N[C@H](C(=O)NCCN)c3ccccc3)c3ccc(Cl)c(Cl)c3)CC2)c2cc(F)ccc21 |
| 2.51 | 7.94 | CN1C(=O)OC2(CCN(CC[C@@](C)(C(=O)N(C)[C@H](Cc3ccccc3)C(=O)NCCN)c3ccc(Cl)c(Cl)c3)CC2)c2cc(F)ccc21 |
| 631 | 2000 | CN1C(=O)OC2(CCN(CC[C@](C)(C(=O)N[C@H](Cc3ccccc3)C(=O)NCCN)c3ccc(Cl)c(Cl)c3)CC2)c2cc(F)ccc21 |
| 31.6 | 2.51 | CN1C(=O)OC2(CCN(CC[C@@](C)(C(=O)N[C@H](Cc3ccccc3)C(=O)NCCO)c3ccc(Cl)c(Cl)c3)CC2)c2cc(F)ccc21 |
| 63.1 | 1580 | CN1C(=O)OC2(CCN(CCC[C@@](C)(C(=O)N[C@H](Cc3ccccc3)C(=O)NCCN)c3ccc(Cl)c(Cl)c3)CC2)c2cc(F)ccc21 |
| 20 | 50.1 | CN1C(=O)OC2(CCN(CC[C@@](C)(C(=O)N[C@H](Cc3ccccc3)C(=O)NCCN)c3ccc(Cl)c(Cl)c3)CC2)c2cc(F)ccc21 |
| 398 | 10000 | CN1C(=O)OC2(CCN(CC[C@](C)(C(=O)N[C@@H](Cc3ccccc3)C(=O)NCCN)c3ccc(Cl)c(Cl)c3)CC2)c2cc(F)ccc21 |
| 126 | 63.1 | CN1C(=O)OC2(CCN(CC[C@@](C)(C(=O)N[C@@H](Cc3ccccc3)C(=O)NCCN)c3ccc(Cl)c(Cl)c3)CC2)c2cc(F)ccc21 |
